Experimental data collected from several papers.
Compare with care: the assays were run in different laboratories. ≈ marks a conversion by molar mass, not a printed value.

| Structure (SMILES) | tested on | assay | test system | conditions | measurement | value |
| --- | --- | --- | --- | --- | --- | --- |
| CC(C)(C)OC(=O)N1CCN(c2ccc(-c3cnc4c(c3)c(C(=O)c3ccc(F)cc3)cn4CC3CC3)cn2)CC1 | A549 | cell growth or viability, MTT | – | 10 µM, 48 h | viability | 79.8% |
| CC(C)=CCC/C(C)=C/COc1cc(O)cc(O)c1C(=O)c1ccccc1 | – | ABTS scavenging, absorbance | – | 5 min | IC50 | 380000 nM |
| Nc1ncnc2c([C@@H]3N[C@H](CO)[C@@H](O)[C@H]3O)c[nH]c12 | unidentified influenza virus | viral replication, inhibitor | MDCK | 29.6 µM | inhibition | 100% |
| COc1ccc(C(=O)c2c[nH]c3ncc(-c4ccc(N5CCNCC5)nc4)cc23)cc1 | A549 | cell growth or viability, MTT | – | 10 µM, 48 h | viability | 110% |
| Cc1ccc(CN2C(=O)/C(=N\NC(=O)c3cc4ccccc4[nH]3)c3ccccc32)cc1 | A549 | cell growth or viability | – | 30 µM | inhibition | 91.9% |
| C[C@]12C=CC(=O)C[C@@H]1CC[C@@H]1[C@@H]2C(=O)C[C@@]2(C)[C@H]1CC[C@]2(C)O | NIH3T3 | cell growth or viability, MTT | – | 24 h | IC50 | > 30000 nM |
| COC(=O)C(Cc1c[nH]c2ccccc12)n1c(C)nc2c(N)nc(=O)[nH]c21 (stereo not drawn) | unidentified influenza virus | viral replication | A549, H1N1 PR8 | 24 h | IC50 | 310 nM |
| CC(C)(C)OC(=O)N1CCN(c2ccc(-c3cnc4[nH]cc(C(=O)c5cccc(F)c5)c4c3)cn2)CC1 | A549 | cell growth or viability, MTT | – | 10 µM, 48 h | viability | 93.7% |
| C[C@@H]1[C@H](O)[C@@H](C)/C=C/C=C/C=C/C=C/C=C/C=C/C=C/[C@H](O[C@@H]2O[C@H](C)[C@@H](O)[C@H](N)[C@@H]2O)C[C@@H]2O[C@](O)(C[C@@H](O)C[C@@H](O)[C@H](O)CC[C@@H](O)C[C@@H](O)CC(=O)O[C@H]1C)C[C@H](O)[C@H]2C(=O)O | Leishmania donovani | parasite growth | THP-1 | intracellular, amastigote | IC50 | 0.1 µg/mL |
| O=C(N/N=C1\C(=O)N(Cc2ccccc2)c2ccc(Cl)cc21)c1cc2ccccc2[nH]1 | A549 | cell growth or viability, imaging | – | 24 h | IC50 | 1770 nM |
| Cc1nc2c(N)nc(=O)[nH]c2n1CC(=O)O | unidentified influenza virus | viral replication | A549, H1N1 PR8 | 24 h | IC50 | 39 nM |
| Cc1c(C)c2c(c(C)c1O)CCC(C)(C(=O)O)O2 (stereo not drawn) | – | ABTS scavenging | – | – | IC50 | 6.16 µg/mL |
| CC(C)(C)OC(=O)N1CCN(c2cc(-c3cnc4[nH]cc(C(=O)c5ccc(F)cc5)c4c3)ccn2)CC1 | A549 | cell growth or viability, MTT | – | 10 µM, 48 h | viability | 84.2% |
| Oc1c(Cl)cc(Cl)cc1Sc1cc(Cl)cc(Cl)c1O | Betapolyomavirus hominis | viral replication, inhibitor, qPCR | Vero | 30 µM, 5 days | inhibition | ~70% |
| N#Cc1cc2c(-c3ccccc3)n[nH]c2c(Nc2ccccc2)n1 | PC-3 | cell growth or viability, MTS | – | 48 h | IC50 | 2100 nM |
| COC(=O)C(Cc1ccccc1)n1c(C)nc2c(N)nc(=O)[nH]c21 (stereo not drawn) | unidentified influenza virus | viral replication | A549, H1N1 PR8 | 24 h | IC50 | 340 nM |
| N=C(N)c1ccc(OCCCCCOc2ccc(C(=N)N)cc2)cc1 | Leishmania donovani | parasite growth, resazurin | – | 72 h, promastigote | IC90 | 2 µg/mL (≈ 5.87 µM) |
| CCOC(=O)c1c(CSc2ccccc2)n(C)c2cc(Br)c(O)c(CN(C)C)c12.Cl.O | Punta Toro virus | cytopathic effect | – | – | MIC50 | > 100 µg/mL |
| O=C(NCCCCCCCCNc1c2c(nc3ccccc13)CCCC2)c1ccccc1O | – | ABTS scavenging | – | 1 h | IC50 | 25900 nM |
| O=c1c(O[C@@H]2O[C@H](CO)[C@H](O)[C@H](O)[C@H]2O)c(-c2ccc(O)c(O)c2)oc2cc(O)cc(O)c12 | – | ABTS scavenging, absorbance | – | 5 min | IC50 | 6610 nM |
| Cc1nc2c(N)nc(=O)[nH]c2n1C(Cc1ccccc1)C(=O)O (stereo not drawn) | unidentified influenza virus | viral replication | A549, H1N1 PR8 | 24 h | IC50 | 520 nM |
| CCC1(c2ccc(N)cc2)CCC(=O)NC1=O (stereo not drawn) | PC-3 | cell growth or viability, CCK-8 | – | 48 h | IC50 | > 50000 nM |
| Cc1nc2c(N)nc(N)nc2n1C(Cc1ccccc1)C(=O)O (stereo not drawn) | unidentified influenza virus | viral replication | A549, H1N1 PR8 | 24 h | IC50 | 210 nM |
| O=C(NCCCCCCNc1c2c(nc3ccccc13)CCCC2)c1ccccc1O | – | ABTS scavenging | – | 1 h | IC50 | 21300 nM |
